Active and inactive are the calls of the source. The calls are words filed in the database; no cut-off is given here.
Legend:
[1] = tested on: Trypanosoma brucei rhodesiense; test: Antitrypanosomal activity against Trypanosoma brucei rhodesiense STIB900 infected in NMRI mouse assessed as mouse survival at 100 mg/kg, ip administered on day 3 post infection for 4 days measured up to 60 days; format: functional; settings: route intraperitoneal
Liver [2] = test: Half life in Swiss Webster mouse liver S9 fraction by UV-HPLC analysis; format: ADME, subcellular
[3] = tested on: Trypanosoma brucei rhodesiense; test: Antitrypanosomal activity against Trypanosoma brucei rhodesiense STIB900 infected in NMRI mouse assessed as cured animal at 100 mg/kg, ip administered on day 3 post infection for 4 days measured up to 60 days; format: functional, organism-based; set-up: dose 100 mg/kg
Outline: (§1)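 Acute-stage mouse model: compound dosed daily for 4 days. A cure is a mouse surviving parasite-free for 60 days. Average days of survival also recorded.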

[4] = tested on: Trypanosoma brucei rhodesiense; test: Antitrypanosomal activity against Trypanosoma brucei rhodesiense STIB900 assessed as parasite growth inhibition after 70 hrs by Alamar blue assay; format: functional, organism-based; settings: STIB900, 70 h
L6 = test: Cytotoxicity against rat L6 cells assessed as cell viability after 70 hrs by Alamar blue assay; format: cell-based; settings: L6, 70 h
Plasmodium falciparum [5] = test: Antiplasmodial activity against Plasmodium falciparum K1 assessed as [3H]-hypoxanthine incorporation after 48 hrs by liquid scintillation counting analysis; format: functional, organism-based
[6] = tested on: Trypanosoma brucei brucei; test: Antitrypanosomal activity against Trypanosoma brucei brucei GVR35 infected in NMRI mouse assessed as mouse survival at 100 mg/kg, po administered on day 21 post infection for 5 days measured up to 180 days; format: functional
Outline: (§2)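 Oral dosing in the T. b. brucei GVR35 second-stage (CNS) mouse model, daily for 5 or 10 days. Cure means survival for more than 180 days after infection with no parasitemia relapse. Mean survival days are computed across mice with and without relapse.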

Liver microsomes = test: Half life in human liver microsomes by UV-HPLC analysis; format: ADME, Microsome
Outline: (§3)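 Substrate at 10 μM with 0.5 mg/ml pooled human or mouse liver microsomes, 0.5% DMSO, in 100 mM phosphate pH 7.4 with 3.3 mM MgCl2. After 5-min pre-equilibration at 37°C, 1 mM β-NADPH is added; triplicates.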

Liver [7] = test: Half life in mouse liver microsomes by UV-HPLC analysis; format: ADME, Microsome; outline: as §3
[8] = tested on: Trypanosoma brucei brucei; test: Antitrypanosomal activity against Trypanosoma brucei brucei GVR35 infected in NMRI mouse assessed as cured animal at 100 mg/kg, po administered on day 21 post infection for 5 days measured up to 180 days; format: functional, organism-based; set-up: dose 100 mg/kg
Outline: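 Second-stage CNS model, oral dosing. A cure is survival beyond 180 days after infection without parasitemia relapse. Mean survival days are computed from mice with and without relapse. Reference diamidine control given once at 40 mg/kg ip.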

[9] = tested on: Trypanosoma brucei rhodesiense; test: Antitrypanosomal activity against Trypanosoma brucei rhodesiense STIB900 infected in NMRI mouse assessed as mouse survival at 5 mg/kg, ip administered on day 3 post infection for 4 days measured up to 60 days; format: functional; settings: route intraperitoneal
[10] = tested on: Trypanosoma brucei rhodesiense; test: Antitrypanosomal activity against Trypanosoma brucei rhodesiense STIB900 infected in NMRI mouse assessed as cured animal at 5 mg/kg, ip administered on day 3 post infection for 4 days measured up to 60 days; format: functional, organism-based; set-up: dose 5 mg/kg; outline: as §1
[11] = tested on: Trypanosoma brucei rhodesiense; test: Antitrypanosomal activity against Trypanosoma brucei rhodesiense STIB900 infected in NMRI mouse assessed as cured animal at 20 mg/kg, ip administered on day 3 post infection for 4 days measured up to 60 days; format: functional, organism-based; set-up: dose 20 mg/kg; outline: as §1
[12] = tested on: Trypanosoma brucei rhodesiense; test: Antitrypanosomal activity against Trypanosoma brucei rhodesiense STIB900 infected in NMRI mouse assessed as mouse survival at 20 mg/kg, ip administered on day 3 post infection for 4 days measured up to 60 days; format: functional; settings: route intraperitoneal
[13] = tested on: Trypanosoma brucei rhodesiense; test: Antitrypanosomal activity against Trypanosoma brucei rhodesiense STIB900 infected in NMRI mouse assessed as cured animal at 10 mg/kg, ip administered on day 3 post infection for 4 days measured up to 60 days; format: functional, organism-based; set-up: dose 10 mg/kg; outline: as §1
[14] = tested on: Trypanosoma brucei brucei; test: Antitrypanosomal activity against Trypanosoma brucei brucei GVR35 infected in NMRI mouse assessed as mouse survival at 100 mg/kg, po administered on day 21 post infection for 10 days measured up to 180 days; format: functional; outline: as §2
Plasmodium falciparum [15] = test: Potency index, ratio of pentamidine IC50 to compound IC50 for Plasmodium falciparum K1; format: functional

N=C(NO)c1ccc(-c2ccc(-c3ccc(/C(N)=N\O)cc3)o2)cc1
Survival [1]: 50 days
t1/2 (Liver [2]): 29 min
Activity [3]: inactive

N/C(=N\O)c1ccc(-c2cncc(-c3ccc(/C(N)=N/O)cn3)n2)nc1
IC50 [4]: 90.6 µM
t1/2 (Liver [2]): 20 min
IC50 (L6): > 196 µM
IC50 (Plasmodium falciparum [5]): 7.01 µM

CO/N=C(\N)c1ccc(-c2cncc(-c3ccc(/C(N)=N\OC)cn3)n2)nc1
MSD [6]: 67.2 days
IC50 [4]: 120 µM
t1/2 (Liver microsomes): 70 min
t1/2 (Liver [7]): 200 min
Activity [8]: inactive
IC50 (L6): 20.1 µM
IC50 (Plasmodium falciparum [5]): 7.39 µM

N=C(N)c1ccc(-c2cnc(-c3ccc(C(=N)N)cc3)cn2)cc1
Survival [9]: 36.5 days
Activity [10]: inactive

N=C(N)c1ccc(-c2ccc(-c3ccc(C(=N)N)cn3)o2)nc1
Survival [9]: >49.5 days
Activity [11]: Active
IC50 (L6): 83 µM
Survival [12]: >60 days

N/C(=N\O)c1ccc(-c2cncc(-c3ccc(/C(N)=N/O)cn3)n2)cc1
IC50 [4]: 7.78 µM
t1/2 (Liver [2]): 30 min
IC50 (L6): 24.6 µM
IC50 (Plasmodium falciparum [5]): 8.4 µM

N/C(=N\O)c1ccc(-c2cncc(-c3ccc(/C(N)=N/O)nc3)n2)cc1
IC50 [4]: 10.8 µM
t1/2 (Liver [2]): 36 min
IC50 (L6): 5 µM
IC50 (Plasmodium falciparum [5]): 0.453 µM

CONC(=N)c1ccc(-c2ccc(-c3ccc(C(=N)NOC)cc3)o2)cc1 [PAFURAMIDINE]
MSD [6]: >167.8 days
Activity [13]: Active
t1/2 (Liver microsomes): 6.8 min
t1/2 (Liver [7]): 150 min

N/C(=N\O)c1ccc(-c2cncc(-c3ccc(/C(N)=N/O)cc3)n2)cc1
MSD [6]: 69 days
IC50 [4]: 7.95 µM
t1/2 (Liver [2]): 1.9 min
Activity [13]: inactive
Activity [8]: inactive
IC50 (L6): 2.9 µM
IC50 (Plasmodium falciparum [5]): 0.87 µM

N=C(N)c1ccc(-c2cncc(-c3ccc(C(=N)N)nc3)n2)cn1
IC50 [4]: 0.0048 µM
Survival [9]: >36.5 days
IC50 (L6): 24.4 µM
IC50 (Plasmodium falciparum [5]): 0.085 µM

N=C(N)c1ccc(-c2cncc(-c3ccc(C(=N)N)nc3)n2)cc1
IC50 [4]: 0.006 µM
Survival [9]: >60 days
IC50 (L6): 34.1 µM
IC50 (Plasmodium falciparum [5]): 0.01 µM

N=C(N)c1ccc(-c2cncc(-c3ccc(C(=N)N)cc3F)n2)c(F)c1
IC50 [4]: 0.027 µM
Survival [9]: >41 days
IC50 (L6): 29.8 µM
Activity [10]: inactive

CO/N=C(\N)c1ccc(-c2cncc(-c3ccc(/C(N)=N\OC)nc3)n2)cn1
IC50 [4]: 7.87 µM
t1/2 (Liver microsomes): 14 min
t1/2 (Liver [7]): 59 min
IC50 (L6): > 212 µM
IC50 (Plasmodium falciparum [5]): 0.328 µM

Cc1cc(C(=N)N)ccc1-c1cncc(-c2ccc(C(=N)N)cc2C)n1
IC50 [4]: 0.462 µM
IC50 (L6): 117 µM
IC50 (Plasmodium falciparum [5]): 0.323 µM

N=C(N)c1ccc(-c2cncc(-c3ccc(C(=N)N)cn3)n2)cc1
IC50 [4]: 0.014 µM
Survival [9]: >60 days
IC50 (L6): 117 µM
Activity [10]: Active
IC50 (Plasmodium falciparum [5]): 0.052 µM

CO/N=C(\N)c1ccc(-c2cncc(-c3ccc(/C(N)=N\OC)cc3)n2)cn1
IC50 [4]: 194 µM
t1/2 (Liver microsomes): 6.5 min
t1/2 (Liver [7]): 35 min
IC50 (L6): > 185 µM
IC50 (Plasmodium falciparum [5]): 0.453 µM

N=C(N)c1ccc(-c2ccc(-c3ccc(C(=N)N)cn3)o2)cc1
Survival [9]: >54.5 days
Activity [11]: Active
Survival [12]: >60 days

CO/N=C(\N)c1ccc(-c2cncc(-c3ccc(/C(N)=N\OC)cc3)n2)cc1
MSD [14]: >180 days
MSD [6]: >173.8 days
IC50 [4]: 18.9 µM
t1/2 (Liver microsomes): 8.6 min
t1/2 (Liver [7]): 26 min
IC50 (L6): 58.7 µM
IC50 (Plasmodium falciparum [5]): 0.41 µM

CO/N=C(\N)c1ccc(-c2cncc(-c3ccc(/C(N)=N\OC)cc3)n2)nc1
IC50 [4]: 25.3 µM
t1/2 (Liver microsomes): 7.6 min
t1/2 (Liver [7]): 210 min
IC50 (L6): > 180 µM
IC50 (Plasmodium falciparum [5]): 5.6 µM

N=C(N)c1ccc(-c2ccc(-c3ccc(C(=N)N)cc3)o2)cc1 [FURAMIDINE]
Survival [9]: >46 days
Survival [12]: >57.75 days

CO/N=C(\N)c1ccc(-c2ccc(-c3ccc(/C(N)=N/OC)cn3)o2)nc1
MSD [6]: >180 days
Activity [8]: Active

CO/N=C(\N)c1ccc(-c2ccc(-c3ccc(/C(N)=N/OC)cn3)o2)cc1
MSD [6]: >180 days
Activity [8]: Active

N=C(N)c1ccc(-c2cncc(-c3ccc(C(=N)N)cn3)n2)nc1
IC50 [4]: 0.037 µM
Survival [9]: >53.75 days
IC50 (L6): 139 µM
IC50 (Plasmodium falciparum [5]): 0.031 µM

N=C(N)c1ccc(-c2cncc(-c3ccc(C(=N)N)cc3)n2)cc1
IC50 [4]: 0.0058 µM
Survival [9]: >53.5 days
Ratio IC50 (Plasmodium falciparum [15]): 5
IC50 (L6): 80.8 µM
IC50 (Plasmodium falciparum [5]): 0.01 µM

N/C(=N\O)c1ccc(-c2cncc(-c3ccc(/C(N)=N\O)nc3)n2)cn1
MSD [6]: 95.2 days
IC50 [4]: 95.4 µM
t1/2 (Liver [2]): 51 min
Activity [8]: inactive
IC50 (L6): > 190 µM
IC50 (Plasmodium falciparum [5]): 0.785 µM
